Measured values from ChEMBL document CHEMBL3739414, “Synthesis and biological evaluation of methylated scutellarein analogs based on metabolic mechanism of scutellarin in vivo” (Eur J Med Chem, 2015).
pIC50: −log10 of the molar value. In brackets after ≈: the same amount, converted by molar mass.

Assays:
[1] = Antioxidant activity in rat PC12 cells assessed as inhibition of H2O2-induced cytotoxicity at 50 uM after 4 hrs by MTT assay; format: functional; conditions: PC-12, 4 h
Method in brief: (§1)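 PC12 cells seeded at 5×10^4 cells/ml and cultured 24 h at 37 °C, 5% CO2. The model group got 400 µM H2O2 for 1 h before drug at 25 or 50 µM; the control group got serum-free DMEM. Five wells per group. MTT 4 h at 37 °C, formazan dissolved in DMSO, absorbance read at 517 nm; inhibiting rate of H2O2 cytotoxicity calculated from absorbance.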

[2] = Antioxidant activity in rat PC12 cells assessed as inhibition of H2O2-induced cytotoxicity at 25 uM after 4 hrs by MTT assay; format: functional; conditions: PC-12, 4 h; method in brief: as §1
[3] = Aqueous solubility of the compound in water after 1 hr by UV-vis spectrophotometer analysis; format: physicochemical
Method in brief: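 Standard curves from methanol solutions at 0.1–10 µg/ml, UV read at 334 nm. Compound (150 µg) dissolved in 10 ml water by ultrasound for 1 h at room temperature, left 30 min, centrifuged. Supernatant measured by UV scan and solubility read from the standard curve.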

[4] = N-octanol/0.15 M NaHCO3 partition coefficient, log P of the compound after 5 hrs by spectrophotometric analysis; format: physicochemical
Method in brief: (§2)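 Shake-flask method. Stock (10 µg/ml) diluted into buffer (0.1 mol/L HCl, 0.15 mol/L NaCl or 0.15 mol/L NaHCO3) and mixed with an equal volume of mutually saturated n-octanol, protected from light. Vortexed 3 min, then shaken 5 h at 25 °C. Both phases read at 334 nm; logP = log([C]octanol/[C]aqueous).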

[5] = Antioxidant activity assessed as DPPH radical scavenging activity after 30 mins; format: physicochemical
Method in brief: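 Sample in DMSO at 5–500 μM mixed 1:1 with 0.2 mM DPPH in ethanol; DMSO control. Reaction 30 min at 25 °C, absorbance at 517 nm. Scavenging % = [1 − (A1 − A2)/A0] × 100, with a no-DPPH sample blank. IC50 = concentration giving 50% loss of DPPH radical.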

Plasma [6] = test: Antithrombotic activity in New Zealand white rabbit platelet-poor plasma assessed as increase of prothrombin time at 100 uM after 3 mins (reference value: 4.99 +/- 0.18 seconds); format: functional, Oryctolagus cuniculus
Method in brief: (§3)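 Citrated blood (3.8% citrate, 1:9) spun 3000 rpm for 10 min to give platelet-poor plasma. Compounds dissolved in 80% ethanol at 100 μM. Kit assays run on a coagulometer at 37 °C with 3 min incubations. TT: plasma, then thrombin plus sample. PT: plasma, then thromboplastin plus sample. APTT: sample, plasma and activator. FIB: plasma, FIB reagent and sample. Mean ± S.D., n = 4.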

Plasma [7] = test: Antithrombotic activity in New Zealand white rabbit platelet-poor plasma assessed as reduction of fibrinogen at 100 uM after 3 mins (reference value: 7.02+/- 0.16 g/L)
Plasma [8] = test: Antithrombotic activity in New Zealand white rabbit platelet-poor plasma assessed as increase of activated partial thromboplastin time at 100 uM after 3 mins (reference value: 30.58 +/- 1.55 seconds); format: functional, Oryctolagus cuniculus; method in brief: as §3
[9] = N-octanol/0.1 M HCl partition coefficient, log P of the compound after 5 hrs by spectrophotometric analysis; format: physicochemical; method in brief: as §2
Plasma [10] = test: Antithrombotic activity in New Zealand white rabbit platelet-poor plasma assessed as increase of thrombin time at 100 uM after 3 mins (reference value: 20.25 +/- 1.02 seconds); format: functional, Oryctolagus cuniculus; method in brief: as §3
[11] = N-octanol/0.15 M NaCl partition coefficient, log P of the compound after 5 hrs by spectrophotometric analysis; format: physicochemical; method in brief: as §2

| solubility at 1 h [3] [µg/mL] | logP at 5 h [4] | pIC50 [5] | logP at 5 h [9] | logP at 5 h [11] | SMILES | inhibition at 50 µM [1] [%] | inhibition at 25 µM [2] [%] | PT (Plasma [6]) [s] | Activity (Plasma [7]) [g/L] | APTT (Plasma [8]) [s] | TT (Plasma [10]) [s] |
| --- | --- | --- | --- | --- | --- | --- | --- | --- | --- | --- | --- |
| 4.56 (≈ 15.2 µM) | 1.03 | 4.52 | 1.59 | 1.54 | COc1cc2oc(-c3ccc(O)cc3)cc(=O)c2c(O)c1O | 82.3 | 56.2 | 6.55 | 5.74 | 34.49 | 25.48 |
| 5.72 (≈ 19 µM) | 0.892 | 4.54 | 1.55 | 1.47 | COc1c(O)c(O)cc2oc(-c3ccc(O)cc3)cc(=O)c12 | 81.4 | 54.4 | 6.65 | 5.58 | 30.53 | 22.6 |
| 6.31 (≈ 21 µM) | 0.785 | 4.60 | 1.65 | 1.41 | COc1ccc(-c2cc(=O)c3c(O)c(O)c(O)cc3o2)cc1 | 89.4 | 63.3 | 6.4 | 5.67 | 31.53 | 24.98 |
| 1.53 (≈ 4.87 µM) | 1.81 | 3.72 | 2.19 | 2.14 | COc1cc2oc(-c3ccc(O)cc3)cc(=O)c2c(O)c1OC [CIRSIMARITIN] | 76.1 | 52.2 | 6.95 | 5.65 | 39.42 | 25.1 |
| 3.2 (≈ 10.2 µM) | 1.4 | 3.80 | 1.94 | 1.79 | COc1ccc(-c2cc(=O)c3c(O)c(O)c(OC)cc3o2)cc1 [LADANEIN] | 74.3 | 48.2 | 6.93 | 5.94 | 38.28 | 23.33 |
| 1.36 (≈ 4.33 µM) | 1.86 | 3.77 | 2.14 | 2.09 | COc1ccc(-c2cc(=O)c3c(O)c(OC)c(O)cc3o2)cc1 [PECTOLINARIGENIN] | 68.1 | 44.2 | 6.53 | 5.92 | 30.48 | 27.45 |
| 0.31 (≈ 0.944 µM) | 2.27 | 3.33 | 2.64 | 2.55 | COc1ccc(-c2cc(=O)c3c(O)c(OC)c(OC)cc3o2)cc1 [SALVIGENIN] | 20.4 | 11.1 | 6.75 | 5.96 | 36 | 29.03 |
| – | 0.48 | 4.65 | 0.892 | 0.772 | O=c1cc(-c2ccc(O)cc2)oc2cc(O)c(O)c(O)c12 [SCUTELLAREIN] | 91.2 | 64.6 | 5.93 | 6.84 | 36.65 | 24.4 |

| SMILES | solubility at 1 h [3] [µg/mL] | logP at 5 h [4] | pIC50 [5] | logP at 5 h [9] | logP at 5 h [11] | inhibition at 50 µM [1] [%] | inhibition at 25 µM [2] [%] | PT (Plasma [6]) [s] | Activity (Plasma [7]) [g/L] | APTT (Plasma [8]) [s] | TT (Plasma [10]) [s] |
| --- | --- | --- | --- | --- | --- | --- | --- | --- | --- | --- | --- |
| COc1c(O)cc2oc(-c3ccc(O)cc3)cc(=O)c2c1O [HISPIDULIN] | 4.27 (≈ 14.2 µM) | 1.02 | 4.63 | 1.77 | 1.68 | 88 | 62.4 | 6.25 | 5.38 | 33.1 | 25.96 |
| O=C(O)[C@H]1O[C@@H](Oc2cc3oc(-c4ccc(O)cc4)cc(=O)c3c(O)c2O)[C@H](O)[C@@H](O)[C@@H]1O [SCUTELLARIN] | – | -0.0513 | 4.55 | 0.592 | 0.365 | 79.2 | 53.1 | 6.28 | 6.13 | 34.18 | 23.08 |
